Measured values taken from ChEMBL document CHEMBL1782042, “Efficient microwave-assisted synthesis and antitumor activity of novel 4,4'-methylenebis[2-(3-aryl-4,5-dihydro-1H-pyrazol-5-yl)phenols]” (Eur J Med Chem, 2011).

Key:
[1] = system: HOP-92; test: Cytotoxicity against human HOP92 cells; format: cell-based
Outline: (§1)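 NCI 60 human tumour cell line screen, second stage at five concentrations (100, 10, 1.0, 0.1 and 0.01 μM). Continuous drug exposure for 48 h, with cell growth estimated by sulforhodamine B protein staining. GI50 is the drug concentration giving a 50% reduction in net protein increase relative to control cells over the incubation.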

[2] = system: NCI-H226; test: Cytotoxicity against human NCI-H226 cells; format: cell-based; outline: as §1
[3] = system: NCI-H23; test: Cytotoxicity against human NCI-H23 cells; format: cell-based; outline: as §1
[4] = system: NCI-H460; test: Cytotoxicity against human NCI-H460 cells; format: cell-based; outline: as §1
[5] = system: NCI-H522; test: Cytotoxicity against human NCI-H522 cells; format: cell-based; outline: as §1
[6] = system: HCT-116; test: Cytotoxicity against human HCT116 cells; format: cell-based; outline: as §1
[7] = system: HCT-15; test: Cytotoxicity against human HCT15 cells; format: cell-based; outline: as §1
[8] = system: SW-620; test: Cytotoxicity against human SW620 cells; format: cell-based
Outline: (§2)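 NCI 60 human tumour cell line screen; five concentration levels (100, 10, 1.0, 0.1 and 0.01 μM), 48 h continuous drug exposure. Cell growth estimated by sulforhodamine B (SRB) protein staining. GI50 taken as the drug concentration giving a 50% reduction in net protein increase relative to control cells over the incubation.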

[9] = system: SNB-19; test: Cytotoxicity against human SNB19 cells; format: cell-based; outline: as §2
[10] = system: SNB-75; test: Cytotoxicity against human SNB75 cells; format: cell-based; outline: as §2
[11] = system: U-251; test: Cytotoxicity against human U251 cells; format: cell-based; outline: as §2
[12] = system: LOX IMVI; test: Cytotoxicity against human LOXIMVI cells; format: cell-based; outline: as §1
[13] = system: CCRF-CEM; test: Anticancer activity against human CCRF-CEM cells after 48 hrs by sulforhodamine B assay; format: functional
Outline: (§3)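 NCI 60-cell-line in vitro screen, second stage: five concentration levels (100, 10, 1.0, 0.1 and 0.01 μM) with 48 h continuous drug exposure. Cell growth was estimated by sulforhodamine B protein staining. GI50 is the drug concentration that gives a 50% reduction in net protein increase relative to control cells over the incubation.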

[14] = system: K562; test: Anticancer activity against human K562 cells after 48 hrs by sulforhodamine B assay; format: functional; conditions: K562, 48 h; outline: as §3
[15] = system: MDA-MB-435; test: Cytotoxicity against human MDA-MB-435 cells; format: cell-based; outline: as §1
[16] = system: SK-MEL-2; test: Cytotoxicity against human SK-MEL-2 cells; format: cell-based; outline: as §1
[17] = system: SK-MEL-5; test: Cytotoxicity against human SK-MEL-5 cells; format: cell-based; outline: as §1
[18] = system: OVCAR-4; test: Cytotoxicity against human OVCAR4 cells; format: cell-based; outline: as §1
[19] = system: OVCAR-8; test: Cytotoxicity against human OVCAR8 cells; format: cell-based; outline: as §1
[20] = system: NCI/ADR-RES; test: Cytotoxicity against human NCI/ADR-RES cells; format: cell-based; outline: as §1
[21] = system: 786-0; test: Cytotoxicity against human 786-0 cells; format: cell-based; outline: as §1
[22] = system: ACHN; test: Cytotoxicity against human ACHN cells; format: cell-based; outline: as §1
[23] = system: RXF 393; test: Cytotoxicity against human RXF393 cells; format: cell-based; outline: as §1
[24] = system: SN12C; test: Cytotoxicity against human SN12C cells; format: cell-based; outline: as §2
[25] = system: RPMI-8226; test: Anticancer activity against human RPMI8226 cells after 48 hrs by sulforhodamine B assay; format: functional; conditions: RPMI-8226, 48 h; outline: as §3
[26] = system: A549; test: Anticancer activity against human A549 cells after 48 hrs by sulforhodamine B assay; format: functional; conditions: A549, 48 h; outline: as §3
[27] = system: HOP-62; test: Anticancer activity against human HOP62 cells after 48 hrs by sulforhodamine B assay; format: functional; conditions: HOP-62, 48 h; outline: as §3
[28] = system: HOP-92; test: Anticancer activity against human HOP92 cells after 48 hrs by sulforhodamine B assay; format: functional; conditions: HOP-92, 48 h; outline: as §3
[29] = system: NCI-H226; test: Anticancer activity against human NCI-H226 cells after 48 hrs by sulforhodamine B assay; format: functional; conditions: NCI-H226, 48 h; outline: as §3
[30] = system: NCI-H23; test: Anticancer activity against human NCI-H23 cells after 48 hrs by sulforhodamine B assay; format: functional; conditions: NCI-H23, 48 h; outline: as §3
[31] = system: NCI-H460; test: Anticancer activity against human NCI-H460 cells after 48 hrs by sulforhodamine B assay; format: functional; conditions: NCI-H460, 48 h; outline: as §3
[32] = system: NCI-H522; test: Anticancer activity against human NCI-H522 cells after 48 hrs by sulforhodamine B assay; format: functional; conditions: NCI-H522, 48 h; outline: as §3
[33] = system: HCT-116; test: Anticancer activity against human HCT116 cells after 48 hrs by sulforhodamine B assay; format: functional; conditions: HCT-116, 48 h; outline: as §3

Compound: Cc1ccc(C2=NNC(c3cc(Cc4ccc(O)c(C5CC(c6ccc(C)cc6)=NN5)c4)ccc3O)C2)cc1 (stereo not drawn)
- LC50 [1]: > 100 µM
- LC50 [2]: > 100 µM
- LC50 [3]: > 100 µM
- LC50 [4]: > 100 µM
- LC50 [5]: > 100 µM
- LC50 [6]: 55.2 µM
- LC50 [7]: > 100 µM
- LC50 [8]: > 100 µM
- LC50 [9]: > 100 µM
- LC50 [10]: > 100 µM
- LC50 [11]: > 100 µM
- LC50 [12]: > 100 µM
- GI50 [13]: 3.85 µM
- GI50 [14]: 7.73 µM
- LC50 [15]: > 100 µM
- LC50 [16]: > 100 µM
- LC50 [17]: 31.7 µM
- LC50 [18]: > 100 µM
- LC50 [19]: > 100 µM
- LC50 [20]: > 100 µM
- LC50 [21]: > 100 µM
- LC50 [22]: > 100 µM
- LC50 [23]: > 100 µM
- LC50 [24]: > 100 µM
- GI50 [25]: 9.89 µM
- GI50 [26]: 6.84 µM
- GI50 [27]: 8.64 µM
- GI50 [28]: 8.28 µM
- GI50 [29]: 8.28 µM
- GI50 [30]: 5.3 µM
- GI50 [31]: 4.88 µM
- GI50 [32]: 3.64 µM
- GI50 [33]: 4.11 µM
